From PubChem BioAssay
HTRA1 inhibitor = inhibitors of human serine peptidase HTRA1. inhibition, % at 5.96 µM. recombinant HTRA1, FP-rhodamine activity-based probe, fluorescence polarization. hit rate 0.5% among 340,000. Q92743; in the data active = inhibition above about 36%;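 also: 0% = enzyme with DMSO and 100% = wells lacking enzyme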
PAFAH2 FP inh = inhibitors of human PAFAH2; hit rate 0.99% among 340,000; Q99487; recombinant PAFAH2, FP-rhodamine activity probe, fluorescence polarization; inhibition, % at 3.39 µM;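 active = inhibition above the mean over all tested compounds plus 3 SD, cut at about 30% in these data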;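 also: inhibitors block probe labeling of enzyme so polarization drops; 0% = enzyme with DMSO and 100% = wells lacking PAFAH2 protein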
PAFAH1B3 inh = blocks human PAF acetylhydrolase 1B catalytic subunit 3; Q15102; recombinant PAFAH1B3, FP-rhodamine probe, fluorescence polarization; inhibition, % at 3.39 µM; hit rate 0.28% among 340,000; AID 492972;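 active = inhibition above the screen-wide average of all tested compounds plus 3 SD, cut at about 25% in these data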;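 also: 0% = enzyme with DMSO only and 100% = wells lacking PAFAH1B3 protein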
PAFAH1B2 inh = inhibitors of human PAFAH1B2 | P68402 | hit rate 1.2% among 340,000 | recombinant PAFAH1B2, FP-rhodamine activity probe, fluorescence polarization | inhibition, % at 3.39 µM;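 active = inhibition above the mean of all tested compounds plus 3 SD, cut at about 24% in these data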;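 also: 0% = enzyme with DMSO and 100% = wells lacking PAFAH1B2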
Target sequence (P68402 whole entry, looked up): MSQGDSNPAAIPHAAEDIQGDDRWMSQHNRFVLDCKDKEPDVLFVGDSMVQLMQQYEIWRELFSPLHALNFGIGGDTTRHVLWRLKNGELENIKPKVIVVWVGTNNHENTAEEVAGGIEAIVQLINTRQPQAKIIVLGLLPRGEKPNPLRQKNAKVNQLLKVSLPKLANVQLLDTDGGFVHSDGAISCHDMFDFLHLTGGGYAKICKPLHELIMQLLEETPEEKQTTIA
mABHD4 FP = ABHD4 (mouse) inhibition, primary FP screen. purified mABHD4, FP-Rh probe fluorescence polarization. inhibition, % at 8.92 µM. hit rate 0.54% among 370,000. Q8VD66;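 active = inhibition exceeding the mean over every tested compound plus 3 SD, cut at about 30% in these data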;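 also: 0% = plate median of compound wells and 100% = S159A mutant with DMSO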
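Test system: mABHD4 protein; Read-out basis: % inhibition; Incubation: 45 min + 60 min at 25 °C; Repeats: single replicate; Technique: fluorescence polarization with parallel and perpendicular emission, 525/598 nm; Compound: 8.92 µM, single dose; Benchmarks: full inhibition S159A mutant plus DMSO, zero as sample-well median.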
pPAFAH FP inh = inhibitors of human plasma PAF acetylhydrolase (pPAFAH) | recombinant pPAFAH, FP-rhodamine probe fluorescence polarization | hit rate 1.5% among 330,000 | inhibition, % at 3.39 µM;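 active = inhibition above the mean inhibition across the screen plus 3 SD, cut at about 25% in these data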;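 also: inhibitors block binding of the rhodamine activity-based probe so polarization drops; 0% = enzyme with DMSO and 100% = wells lacking pPAFAH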
Target sequence (Q13093 whole entry, looked up): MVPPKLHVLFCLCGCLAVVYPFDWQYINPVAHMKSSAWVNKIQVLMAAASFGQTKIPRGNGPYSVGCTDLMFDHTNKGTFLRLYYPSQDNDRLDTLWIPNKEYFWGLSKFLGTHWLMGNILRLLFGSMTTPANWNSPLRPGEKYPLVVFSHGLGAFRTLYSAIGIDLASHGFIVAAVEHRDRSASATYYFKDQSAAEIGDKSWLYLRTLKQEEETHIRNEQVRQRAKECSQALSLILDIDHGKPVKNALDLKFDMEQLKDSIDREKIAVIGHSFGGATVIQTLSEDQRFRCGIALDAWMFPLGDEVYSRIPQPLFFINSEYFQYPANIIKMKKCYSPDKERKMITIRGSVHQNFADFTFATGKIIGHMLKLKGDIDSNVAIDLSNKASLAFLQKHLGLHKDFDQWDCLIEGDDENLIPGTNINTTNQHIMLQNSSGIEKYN
* hit, by the source's call; · = no result shown; ! = a repeat was not active. Rows were chosen to be rich in hits. Some 2.8% of all compounds tested hit in one or more screens of this group.

SMILES | HTRA1 inhibitor | PAFAH2 FP inh | PAFAH1B3 inh | PAFAH1B2 inh | mABHD4 FP | pPAFAH FP inh
C[C@H]1[C@@H](OC(=O)Nc2ccc(Cl)cc2)CC[C@@]23CCCN2C(=O)CCC[C@@H]13 | · | · | · | · | -4.0 | ·
Nc1[nH]nc2ncc3cc4ccccc4nc3c12 | 13.1 | 0.7 | 1.3 | 1.4 | 2.7 | 30.4*
COCCCNc1nc2ccccc2nc1NS(=O)(=O)c1cccc(Cl)c1 | 0.8 | 7.3 | 7.8 | 6.4 | 5.5 | 11.2
C=CCN(C)CC#Cc1ccc(F)cc1 | · | · | · | · | -4.2 | ·
O=C(NCCc1ccc(Cl)cc1)C(=O)c1c[nH]c2ccccc12 | -9.5 | -14.3 | -7.2 | 27.5* | -13.9 | 9.2
COc1ccccc1NCCC(=O)O | 4.0 | -3.8 | 9.5 | -5.7 | -8.7 | 1.9
CCc1ccc(S(=O)(=O)/N=C2/C=C(Sc3ncn[nH]3)C(=O)c3ccccc32)cc1 | 25.9 | 40.8* | 49.9* | 50.1* | · | 5.5
CC(C)(C)c1ccc(-c2nnc(SCC(=O)Nc3ccc4c(c3)OCCO4)n2-c2ccc(Cl)cc2)cc1 | · | · | · | · | 0.0 | ·
O=C(NCCc1c[nH]c2ccccc12)OCc1cn(Cc2cccc(Cl)c2)nn1 | · | · | · | · | -8.7 | ·
O=C1CC[C@@H](CN(Cc2ccccn2)Cc2nc(Cc3cccc(C(F)(F)F)c3)no2)N1 | 0.7 | 0.4 | 1.2 | 3.0 | 0.0 | 5.7
CO/N=C(/CS(=O)Cc1ccc(Cl)cc1)c1ccc(Cl)cc1 (stereo not drawn) | -14.7 | -2.9 | -3.9 | 12.3 | 3.0 | 26.9*
COc1ccc(S[C@]2(C(=O)N3CCOCC3)CC(=O)N(S(=O)(=O)c3ccc(F)cc3)[C@@H]2c2ccc(OC)cc2)cc1 | · | · | · | · | 6.0 | ·
CC(NC(=O)COC(=O)c1cccnc1Cl)C12CC3CC(CC(C3)C1)C2 (stereo not drawn) | 11.7 | 44.6* | 2.2 | 50.5* | -6.5 | 1.9
O=C(Nc1cccc(F)c1)OC1CC2CC1[C@H]1CCCCN1[C@H]2Cc1ccccc1 (stereo partly drawn) | · | · | · | · | -7.7 | ·
CN1/C(=C\C(=O)COC(=O)c2ccc(O)c(O)c2)C(C)(C)c2ccccc21 | · | · | · | · | -13.3 | 32.4*
COc1cc(S(=O)(=O)Nc2cccc(C)c2)ccc1NC(=O)c1cccnc1 | -6.2 | -7.2 | -2.1 | -1.7 | -0.5 | 30.2*
CC(C(=O)N(C)C1CCS(=O)(=O)C1)N1C(=O)/C(=C/c2ccco2)SC1=S (stereo not drawn) | 3.1 | -7.6 | -2.3 | -0.5 | 12.6 | 22.4
CCc1ccccc1N1CSC2=C(C#N)C(c3cc(OC)c(OC)cc3OC)CC(=O)N2C1 (stereo not drawn) | 0.8 | 7.5 | 8.2 | 2.2 | 7.9 | 25.3*
O=C(CCN1C(=O)/C(=C/c2ccccc2F)SC1=S)N[C@@H](CO)Cc1ccccc1 | 0.6 | 2.9 | 0.8 | 37.9* | -9.4 | -2.4
CCOC(=O)[C@]12CCCC=C1N(Cc1ccc(OC)cc1)C(=O)[C@@H]2CC(=O)N1CCC(c2ccccc2)CC1 | · | · | · | · | -10.3 | ·
O=C1C(Cl)=C(NCc2ccco2)C(=O)c2ccccc21 | 4.8 | 13.2 | 17.9 | 8.7 | 5.8 | ·
COc1ccc2[nH]c(=O)c(CN(Cc3nnnn3Cc3ccco3)C3CCCCC3)cc2c1 | 11.8 | 4.0 | 2.7 | -0.3 | -1.1 | 9.0
CCCCN(C(=O)c1cccc(-n2cccc2)c1)c1c(N)n(Cc2ccccc2)c(=O)[nH]c1=O | -11.1 | 6.5 | -5.3 | 1.8 | -1.5 | 33.2*
O=C(NCc1ccccc1)c1ccc(CO)cc1 | · | · | · | · | 7.1 | ·
O=C1N[C@@H](Cc2ccccc2)COC(=O)[C@@H](Cc2ccc(F)cc2)CC/C=C/C[C@@H]1CC(=O)N(CCO)Cc1ccccc1 | -31.2 | 14.9 | 4.2 | 25.9* | -7.0 | 9.3
SMILES | HTRA1 inhibitor | PAFAH2 FP inh | PAFAH1B3 inh | PAFAH1B2 inh | mABHD4 FP | pPAFAH FP inh
O=C(c1ccc(CS(=O)(=O)Cc2ccc(Cl)cc2)o1)N1CCCC1 | 0.6 | 8.1 | 6.5 | 1.4 | 5.0 | 25.9*
O=C(COC(=O)CCNS(=O)(=O)c1ccccc1)NC(=O)Cc1ccccc1 | 10.4 | -3.1 | 5.1 | 7.9 | 2.5 | 30.3*
O=C(COC(=O)c1ccccc1Cl)NC1CCCCCC1 | -4.1 | 79.1* | 6.0 | 4.7 | -1.6 | 31.1*
Cc1cc2[nH]c(=O)c(=O)[nH]c2cc1S(=O)(=O)NC1CCC(C)CC1 (stereo not drawn) | 2.2 | -2.5 | -0.9 | 25.7* | 0.4 | -0.3
C=CCN1C(=O)[C@@H](CC(=O)N2CCN(C(=O)c3ccco3)CC2)[C@]2(C(=O)OCC)CCCCC/C=C/12 | · | · | · | · | -2.0 | ·
COc1ccccc1N1C(=O)CC(N2CCN(c3ccc([N+](=O)[O-])cc3)CC2)C1=O (stereo not drawn) | 0.7 | 7.7 | 1.4 | 1.9 | -0.2 | 1.9
Cc1cc(-c2cc(NC(=O)Cc3c(C)[nH]c4ccccc34)ccc2N(C)c2cccnc2)ccc1F | · | · | · | · | 27.4 | ·
Cc1cccc(OCC(=O)N/N=C/C=C/c2ccco2)c1 | -1.9 | 5.2 | -2.6 | -0.2 | 3.7 | 29.9*
O=C1N(Cc2ccccc2)c2ccccc2C12OCCO2 | 8.0 | 2.1 | 10.3 | -2.2 | -5.6 | 24.9*
Cc1ccc(CNc2ccc3c(c2)OCO3)cc1 | 48.7* | 2.7 | 1.0 | 3.9 | · | 18.7
O=C(COC(=O)COc1ccccc1)NC12CC3CC(CC(C3)C1)C2 | 1.7 | 2.3 | -2.2 | 25.1* | 1.7 | 12.5
C[C@@H]1NC(=O)[C@H]2C[C@@]3(c4ccccc4)c4ccccc4N[C@H]3N2C1=O | · | · | · | · | -0.5 | ·
CC1CN(S(=O)(=O)c2cccc(C(=O)OCC(=O)c3cccs3)c2)CC(C)O1 (stereo not drawn) | 1.4 | 13.6 | 10.3 | -3.7 | 1.6 | 0.0
Cc1ccc(N(C(=O)Cn2nnc3ccccc32)C(C(=O)NCc2ccccc2)c2ccccn2)cc1 (stereo not drawn) | -2.7 | 1.8 | -3.7 | 26.1* | -4.0 | -0.9
COc1ccc(-c2cc(-c3ccc(OC)c(OC)c3)n[nH]2)c(O)c1 | -14.4 | 4.2 | 2.5 | 4.7 | -7.8 | 24.6*
O=[N+]([O-])c1ccccc1N/N=C\c1ccccc1Cl | 2.4 | -4.0 | -7.3 | -4.9 | 6.9 | -0.9
CCOC(=O)[C@@H](NC(=O)[C@@H]1CC=C[C@@H]2CCN(Cc3ccc(Cl)cc3)C(=O)[C@@H]21)C(C)C | · | · | · | · | 4.2 | ·
CCOc1ccc(NC(=O)COC(=O)c2ccc3c(c2)C(=O)N(CCc2ccccc2)C3=O)cc1 | 0.8 | 3.8 | 6.5 | 1.4 | 6.1 | 14.7
Cc1cc(Cl)ccc1NC(=O)COC(=O)CCNS(=O)(=O)c1ccccc1 | 3.3 | 3.0 | -1.2 | 3.6 | 1.7 | 33.5*
c1nc(NCC2CCCOC2)c2cc(-c3ccc4c(c3)OCO4)ccc2n1 (stereo not drawn) | · | · | · | · | 21.8 | ·
CCc1cc(C(=O)Cc2cnn(-c3ccccc3)c2)c(O)cc1O | -24.1 | -7.5 | -1.0 | 0.3 | -19.7 | -4.8
Nc1ncnc2c1nc(Sc1ccc(Cl)cc1)n2[C@@H]1O[C@@H]2COP(=O)(O)O[C@H]2[C@H]1O | 0.0 | -4.5 | 4.0 | 25.8* | -5.5 | 2.4
CCC(C)N(C(=O)c1ccc(CNC(=O)c2cccc(Br)c2)cc1)C(C)CC (stereo not drawn) | · | · | · | · | -5.2 | ·
